The record followed here is ChEMBL document CHEMBL1157015, “New isatin derivatives with antioxidant activity” (Eur J Med Chem, 2010).

Common to all, as to format: functional
A short description of assay [1]: Antioxidant activity against hydroperoxyl radical assessed as inhibition time at 3.71 uM by Briggs-Rauscher method. In outline: (§1)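 Briggs–Rauscher oscillating reaction run under acidic conditions (pH ca. 2). Read-out is the inhibitory phase induced in the oscillations.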
Assay [2] is described as follows: Antioxidant activity against hydroperoxyl radical assessed as inhibition time at 2.97 uM by Briggs-Rauscher method. A digest of the protocol: as §1
A short description of assay [3]: Antioxidant activity against ABTS radical assessed as trolox equivalent by TEAC assay. A digest of the protocol:
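TEAC assay run at pH 7.4 against the ABTS radical cation. Trolox served as standard, with activity expressed relative to it.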

Assay [4] in a line: Antioxidant activity against hydroperoxyl radical assessed as resorcinol equivalent by Briggs-Rauscher method. A digest of the protocol: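 Briggs–Rauscher oscillating reaction run at acidic pH (ca. 2), using resorcinol as standard. Activity is expressed relative to resorcinol from the inhibitory phase of the oscillations.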
The nature of assay [5]: Antioxidant activity against hydroperoxyl radical assessed as inhibition time at 1.48 uM by Briggs-Rauscher method. A digest of the protocol: as §1
A short description of assay [6]: Antioxidant activity against hydroperoxyl radical assessed as inhibition time at 2.25 uM by Briggs-Rauscher method. A digest of the protocol:
as §1

Assay [7] in a line: Antioxidant activity against hydroperoxyl radical assessed as inhibition time at 3.34 uM by Briggs-Rauscher method. In outline:
as §1

Calls of active or inactive are those of the source. The rule behind the calls is not given here.

For `COc1cc(C2(c3cc(OC)c(N)cc3OC)C(=O)Nc3ccccc32)c(OC)cc1N`, the TIME in assay [1] amounted to 0.296 h; in assay [2] it was 0.24 h; in assay [5] it was 0.154 h; in assay [6], 0.216 h; in assay [7] it was 0.269 h. Also, the Activity in assay [3] is 1.4 mM; in assay [4], 1.28 µM.

Take `COc1ccc(OC)c(NC(=O)C(=O)c2ccccc2NC(C)=O)c1`: the outcome in assay [3] and in assay [4] was inactive.
